Measurements reported in ChEMBL document CHEMBL3612027, “Substrate-guided optimization of the syringolins yields potent proteasome inhibitors with activity against leukemia cell lines” (Bioorg Med Chem, 2015).

Experiments:
[1] = target: T1, Proteasome Macropain subunit MB1 (Homo sapiens, UniProt P28074); test: Inhibition of human 20S proteasome beta5 subunit using Suc-LLVY-AMC as substrate by fluorescence assay
T1 sequence (P28074 whole entry): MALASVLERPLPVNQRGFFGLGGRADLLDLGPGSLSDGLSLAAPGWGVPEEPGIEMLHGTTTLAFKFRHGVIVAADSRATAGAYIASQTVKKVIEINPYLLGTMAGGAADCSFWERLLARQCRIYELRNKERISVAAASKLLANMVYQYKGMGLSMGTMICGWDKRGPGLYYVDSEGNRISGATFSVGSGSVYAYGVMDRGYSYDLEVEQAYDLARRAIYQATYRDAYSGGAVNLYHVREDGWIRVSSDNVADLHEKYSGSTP

MOLT-4 [2] = test: Cytotoxicity against human MOLT4 cells after 48 hrs; assay type: functional; settings: MOLT-4, 48 h
SR [3] = test: Cytotoxicity against human SR cells after 48 hrs; assay type: functional
Summary of the method: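 Dose-dependent growth inhibition was assessed at the National Cancer Institute against its cancer cell line panel as a follow-up to the 10 micromolar single-dose screen.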

CCRF-CEM = test: Cytotoxicity against human CCRF-CEM cells assessed as cell growth at 10 uM after 48 hrs relative to control; assay type: functional; settings: read-out: Activity
Summary of the method: (§1)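 Run at the National Cancer Institute as a single-dose screen across its 60-cell-line cancer panel. Compound was tested at 10 micromolar, and growth was expressed as a percentage of negative-control cultures.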

MOLT-4 [4] = test: Cytotoxicity against human MOLT4 cells assessed as cell growth at 10 uM after 48 hrs relative to control; assay type: functional; settings: MOLT-4, 48 h, read-out: Activity; summary of the method: as §1
SR [5] = test: Cytotoxicity against human SR cells assessed as cell growth at 10 uM after 48 hrs relative to control; assay type: functional; settings: read-out: Activity
Summary of the method: (§2)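 Submitted to the National Cancer Institute for a single-dose screen at 10 micromolar against 60 cancer cell lines. Growth is expressed relative to negative-control cultures.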

HOP-62 = test: Cytotoxicity against human HOP62 cells assessed as cell growth at 10 uM after 48 hrs relative to control; assay type: functional; settings: HOP-62, 48 h, read-out: Activity; summary of the method: as §1
HOP-92 = test: Cytotoxicity against human HOP92 cells assessed as cell growth at 10 uM after 48 hrs relative to control; assay type: functional; settings: HOP-92, 48 h, read-out: Activity; summary of the method: as §1
NCI-H226 = test: Cytotoxicity against human NCI-H226 cells assessed as cell growth at 10 uM after 48 hrs relative to control; assay type: functional; settings: NCI-H226, 48 h, read-out: Activity; summary of the method: as §1
NCI-H322M = test: Cytotoxicity against human NCI-H322M cells assessed as cell growth at 10 uM after 48 hrs relative to control; assay type: functional; settings: read-out: Activity; summary of the method: as §1
COLO 205 = test: Cytotoxicity against human COLO205 cells assessed as cell growth at 10 uM after 48 hrs relative to control; assay type: functional; settings: COLO 205, 48 h, read-out: Activity; summary of the method: as §1
HT-29 = test: Cytotoxicity against human HT-29 cells assessed as cell growth at 10 uM after 48 hrs relative to control; assay type: functional; settings: HT-29, 48 h, read-out: Activity; summary of the method: as §1
KM12 = test: Cytotoxicity against human KM12 cells assessed as cell growth at 10 uM after 48 hrs relative to control; assay type: functional; settings: KM12, 48 h, read-out: Activity; summary of the method: as §1
SW-620 = test: Cytotoxicity against human SW620 cells assessed as cell growth at 10 uM after 48 hrs relative to control; assay type: functional; settings: SW-620, 48 h, read-out: Activity; summary of the method: as §2
SF-268 = test: Cytotoxicity against human SF268 cells assessed as cell growth at 10 uM after 48 hrs relative to control; assay type: functional; settings: SF-268, 48 h, read-out: Activity; summary of the method: as §1
SNB-75 = test: Cytotoxicity against human SNB75 cells assessed as cell growth at 10 uM after 48 hrs relative to control; assay type: functional; settings: SNB-75, 48 h, read-out: Activity; summary of the method: as §2
LOX IMVI = test: Cytotoxicity against human LOXIMVI cells assessed as cell growth at 10 uM after 48 hrs relative to control; assay type: functional; settings: read-out: Activity; summary of the method: as §1
MDA-MB-435 = test: Cytotoxicity against human MDA-MB-435 cells assessed as cell growth at 10 uM after 48 hrs relative to control; assay type: functional; settings: MDA-MB-435, 48 h, read-out: Activity; summary of the method: as §1
SK-MEL-2 = test: Cytotoxicity against human SK-MEL-2 cells assessed as cell growth at 10 uM after 48 hrs relative to control; assay type: functional; settings: SK-MEL-2, 48 h, read-out: Activity; summary of the method: as §1
SK-MEL-28 = test: Cytotoxicity against human SK-MEL-28 cells assessed as cell growth at 10 uM after 48 hrs relative to control; assay type: functional; settings: SK-MEL-28, 48 h, read-out: Activity; summary of the method: as §1
SK-MEL-5 = test: Cytotoxicity against human SK-MEL-5 cells assessed as cell growth at 10 uM after 48 hrs relative to control; assay type: functional; settings: SK-MEL-5, 48 h, read-out: Activity; summary of the method: as §1
UACC-257 = test: Cytotoxicity against human UACC257 cells assessed as cell growth at 10 uM after 48 hrs relative to control; assay type: functional; settings: UACC-257, 48 h, read-out: Activity; summary of the method: as §2
OVCAR-4 = test: Cytotoxicity against human OVCAR4 cells assessed as cell growth at 10 uM after 48 hrs relative to control; assay type: functional; settings: OVCAR-4, 48 h, read-out: Activity; summary of the method: as §1
OVCAR-8 = test: Cytotoxicity against human OVCAR8 cells assessed as cell growth at 10 uM after 48 hrs relative to control; assay type: functional; settings: OVCAR-8, 48 h, read-out: Activity; summary of the method: as §1
786-0 = test: Cytotoxicity against human 786-0 cells assessed as cell growth at 10 uM after 48 hrs relative to control; assay type: functional; settings: 786-0, 48 h, read-out: Activity; summary of the method: as §1
A498 = test: Cytotoxicity against human A498 cells assessed as cell growth at 10 uM after 48 hrs relative to control; assay type: functional; settings: A498, 48 h, read-out: Activity; summary of the method: as §1
NCI-H522 = test: Cytotoxicity against human NCI-H522 cells assessed as cell growth at 10 uM after 48 hrs relative to control; assay type: functional; settings: NCI-H522, 48 h, read-out: Activity; summary of the method: as §1
[6] = target: T2, Proteasome Macropain subunit MB1 (Homo sapiens) (UniProt P28074)
T2 sequence (whole entry): T1 sequence (P28074 whole entry)

Structure (SMILES) | Ki [1] | growth at 10 µM (CCRF-CEM) | growth at 10 µM (MOLT-4 [4]) | growth at 10 µM (SR [5]) | growth at 10 µM (HOP-62) | growth at 10 µM (HOP-92) | growth at 10 µM (NCI-H226) | growth at 10 µM (NCI-H322M) | growth at 10 µM (COLO 205) | growth at 10 µM (HT-29) | growth at 10 µM (KM12) | growth at 10 µM (SW-620) | growth at 10 µM (SF-268) | growth at 10 µM (SNB-75) | growth at 10 µM (LOX IMVI) | growth at 10 µM (MDA-MB-435) | growth at 10 µM (SK-MEL-2) | growth at 10 µM (SK-MEL-28) | growth at 10 µM (SK-MEL-5) | growth at 10 µM (UACC-257) | other results
COC(=O)[C@@H](NC(=O)N[C@@H](Cc1ccccc1)C(=O)N[C@H]1CCCCNC(=O)/C=C/[C@H](Cc2ccccc2)NC1=O)C(C)C | 447 nM | 9.59% | -0.13% | 1.45% | 51.6% | 15.7% | -44.2% | 98.1% | 44.6% | 14.5% | 7.99% | 23.1% | 10.1% | -40.2% | -4.92% | -69.1% | 0.98% | 33.3% | 18.6% | 16.4% | GI50 (MOLT-4 [2]): 3320 nM; GI50 (SR [3]): 2780 nM; growth at 10 µM (OVCAR-4): 53.3%; growth at 10 µM (OVCAR-8): 82%; growth at 10 µM (786-0): 71.8%; growth at 10 µM (A498): 40.7%; growth at 10 µM (NCI-H522): -37%; Kin [6]: 0.000623 s⁻¹
COC(=O)[C@@H](NC(=O)N[C@@H](Cc1ccccc1)C(=O)N[C@H]1CCCCNC(=O)/C=C/[C@H](C(C)C)NC1=O)C(C)C | 950 nM | 55.1% | 49.2% | 8.54% | 84.4% | 18.9% | 54.7% | 94.2% | 78.5% | 31.1% | 30.5% | 38.5% | 30% | -27.8% | 15.2% | -59.9% | 12.7% | 52.1% | 34% | 58.5% | growth at 10 µM (OVCAR-4): 56.6%; growth at 10 µM (OVCAR-8): 92.3%; growth at 10 µM (786-0): 97.5%; growth at 10 µM (A498): 104%; growth at 10 µM (NCI-H522): -43.8%
COC(=O)[C@@H](NC(=O)N[C@H](C(=O)N[C@H]1CCCCNC(=O)/C=C/[C@H](Cc2c[nH]c3ccccc23)NC1=O)C(C)C)C(C)C | 1710 nM | 15.8% | 8.54% | 9.87% | 95% | 18% | 15.1% | 76.2% | 58.9% | 3.42% | 74.5% | 58.3% | 9.42% | -34% | 25.1% | -81.5% | 17.4% | 41.9% | 60.6% | 65.4% | growth at 10 µM (OVCAR-4): 2.98%; growth at 10 µM (OVCAR-8): 97.1%; growth at 10 µM (786-0): 83.9%; growth at 10 µM (A498): 37.9%; growth at 10 µM (NCI-H522): -17.8%
COC(=O)[C@@H](NC(=O)N[C@H](C(=O)N[C@H]1CCCCNC(=O)/C=C/[C@H](C(C)C)NC1=O)C(C)C)C(C)C | 2120 nM | 15.1% | 10.2% | 7.05% | 22.9% | -8.79% | -24% | 77% | 51.7% | 11.7% | 1.78% | 30.3% | -20.1% | -34.6% | -24.1% | -55.5% | 1.6% | 30.2% | -4.25% | 33.4% | GI50 (MOLT-4 [2]): 4730 nM; GI50 (SR [3]): 5130 nM; growth at 10 µM (OVCAR-4): 6.22%; growth at 10 µM (OVCAR-8): 86.4%; growth at 10 µM (786-0): 83.3%; growth at 10 µM (A498): 43.2%
COC(=O)[C@@H](NC(=O)N[C@@H](Cc1ccccc1)C(=O)N[C@H]1CCCCNC(=O)/C=C/[C@H](Cc2c[nH]c3ccccc23)NC1=O)C(C)C | 385 nM | 58.2% | 13.9% | 21.9% | 113% | 91.3% | 65.7% | 99.4% | 94% | 29.7% | 94.6% | 87.7% | 78.8% | 33% | 64.7% | 1.21% | 22.3% | 62.7% | 63.9% | 87.1% | GI50 (MOLT-4 [2]): 599 nM; GI50 (SR [3]): 453 nM; growth at 10 µM (OVCAR-4): 102%; growth at 10 µM (OVCAR-8): 98.9%; growth at 10 µM (786-0): 99.7%; growth at 10 µM (A498): 78.2%; growth at 10 µM (NCI-H522): -0.14%
